≈ marks a conversion by molar mass, not a printed value.
Legend:
Format in all cases: functional
[1] = system: SF-268; experiment: Growth inhibition of human SF268 cells after 48 hrs; details: SF-268, 48 h
Procedure, shortened: (§1)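 NCI sulforhodamine B assay. Cells in 5% fetal bovine serum/RPMI1640 seeded, grown 24 h, then exposed to serial compound dilutions for 48 h. Fixed with trichloroacetic acid, stained with sulforhodamine B, optical density read on a plate reader. GI50 taken as the concentration causing a 50% reduction in net protein increase.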

[2] = system: KM-20L2; experiment: Growth inhibition of human KM20L2 cells after 48 hrs; details: KM-20L2, 48 h; procedure, shortened: as §1
[3] = system: DU-145; experiment: Growth inhibition of human DU145 cells after 48 hrs; details: DU-145, 48 h; procedure, shortened: as §1
[4] = system: NCI-H460; experiment: Growth inhibition of human NCI-H460 cells after 48 hrs; details: NCI-H460, 48 h; procedure, shortened: as §1
[5] = system: BXPC-3; experiment: Growth inhibition of human BXPC3 cells after 48 hrs; details: BXPC-3, 48 h; procedure, shortened: as §1
[6] = system: MCF7; experiment: Growth inhibition of human MCF7 cells after 48 hrs; details: MCF7, 48 h; procedure, shortened: as §1
[7] = system: P388; experiment: Growth inhibition of murine P388 cells after 48 hrs; details: Mus musculus, P388, 48 h; read-out: ED50 (the source's name)
Procedure, shortened: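 Mouse leukemia P388 cells held 24 h in 10% horse serum/Fisher medium, then incubated 48 h with serial compound dilutions. Cell numbers counted on a Coulter particle counter; ED50 taken as the concentration giving 50% growth inhibition.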

| SMILES | GI50 [1] | GI50 [2] | GI50 [3] | GI50 [4] | GI50 [5] | GI50 [6] | EC50 [7] |
| --- | --- | --- | --- | --- | --- | --- | --- |
| CC(=O)O[C@@H]1[C@@H](OC(C)=O)[C@H](O)[C@@]2(O)c3cc4c(c(O)c3C(=O)N[C@H]2[C@@H]1OC(C)=O)OCO4 | > 10 µg/mL | > 10 µg/mL | > 10 µg/mL | > 10 µg/mL | > 10 µg/mL | > 10 µg/mL | > 10 µg/mL |
| CC(=O)O[C@H]1[C@@H](OC(C)=O)[C@@H]2NC(=O)c3c(cc4c(c3O)OCO4)[C@@]23OC(=S)O[C@H]3[C@@H]1OC(C)=O | > 1 µg/mL | > 1 µg/mL | > 1 µg/mL | > 1 µg/mL | > 1 µg/mL | > 1 µg/mL | > 1 µg/mL |
| CC(=O)O[C@@H]1[C@@H](OC(C)=O)[C@H](OC(C)=O)[C@H]2c3cc4c(c(O)c3C(=O)N[C@H]2[C@@H]1OC(C)=O)OCO4 | 3 µg/mL (≈ 6.08 µM) | 1.8 µg/mL (≈ 3.65 µM) | 1.4 µg/mL (≈ 2.84 µM) | 1.3 µg/mL (≈ 2.63 µM) | 1.8 µg/mL (≈ 3.65 µM) | 2 µg/mL (≈ 4.05 µM) | 0.2 µg/mL (≈ 0.405 µM) |
| O=C1N[C@H]2[C@H](O)[C@H](O)[C@@H](O)[C@H](O)[C@H]2c2cc3c(c(O)c21)OCO3 | 0.26 µg/mL (≈ 0.799 µM) | 0.31 µg/mL (≈ 0.953 µM) | 0.21 µg/mL (≈ 0.646 µM) | 0.23 µg/mL (≈ 0.707 µM) | 0.32 µg/mL (≈ 0.984 µM) | 0.27 µg/mL (≈ 0.83 µM) | 0.14 µg/mL (≈ 0.43 µM) |
| CC(=O)O[C@@H]1[C@@H](OC(C)=O)[C@H](O)[C@H]2c3cc4c(c(O)c3C(=O)N[C@H]2[C@@H]1OC(C)=O)OCO4 | > 1 µg/mL | > 1 µg/mL | > 1 µg/mL | > 1 µg/mL | > 1 µg/mL | > 1 µg/mL | > 1 µg/mL |
| COC(=O)C(=O)Oc1c2c(cc3c1C(=O)N(C(=O)C(=O)OC)[C@H]1[C@H](OC(C)=O)[C@H](OC(C)=O)[C@@H](OC(C)=O)[C@H](OC(C)=O)[C@@]31OC(=O)C(=O)OC)OCO2 | > 10 µg/mL | > 10 µg/mL | > 10 µg/mL | > 10 µg/mL | > 10 µg/mL | > 10 µg/mL | > 10 µg/mL |
| CC(=O)Oc1c2c(cc3c1C(=O)N[C@H]1[C@H](OC(C)=O)[C@H](OC(C)=O)[C@@H](OC(C)=O)[C@H](O)[C@@]31O)OCO2 | 9.9 µg/mL (≈ 19.4 µM) | 3.6 µg/mL (≈ 7.07 µM) | 4.3 µg/mL (≈ 8.44 µM) | > 10 µg/mL | 14.4 µg/mL (≈ 28.3 µM) | 5.2 µg/mL (≈ 10.2 µM) | 1.7 µg/mL (≈ 3.34 µM) |
| CC(=O)Oc1c2c(cc3c1C(=O)N[C@H]1[C@H](OC(C)=O)[C@H](OC(C)=O)[C@@H](OC(C)=O)[C@H](OC(C)=O)[C@@]31O)OCO2 | > 10 µg/mL | > 10 µg/mL | > 10 µg/mL | > 10 µg/mL | > 10 µg/mL | > 10 µg/mL | 8.9 µg/mL (≈ 16.1 µM) |
| CC(=O)O[C@@H]1[C@H](OC(C)=O)[C@@H](OC(C)=O)C=C2c3cc4c(c(O)c3C(=O)N[C@H]21)OCO4 | 0.16 µg/mL (≈ 0.369 µM) | 0.051 µg/mL (≈ 0.118 µM) | 0.028 µg/mL (≈ 0.0646 µM) | 0.033 µg/mL (≈ 0.0761 µM) | 0.011 µg/mL (≈ 0.0254 µM) | 0.06 µg/mL (≈ 0.138 µM) | 0.013 µg/mL (≈ 0.03 µM) |
| CC(=O)O[C@H]1[C@@H](OC(C)=O)[C@@H]2NC(=O)c3c(cc4c(c3O)OCO4)[C@@]23OC(=O)O[C@H]3[C@@H]1OC(C)=O | 7.5 µg/mL (≈ 15.2 µM) | 2.8 µg/mL (≈ 5.68 µM) | 1.5 µg/mL (≈ 3.04 µM) | 2.9 µg/mL (≈ 5.88 µM) | 3.1 µg/mL (≈ 6.28 µM) | 4.9 µg/mL (≈ 9.93 µM) | 1.5 µg/mL (≈ 3.04 µM) |
| CC(=O)Oc1c2c(cc3c1C(=O)N[C@@H]1C3=C[C@H](OC(C)=O)[C@@H](OC(C)=O)[C@H]1OC(C)=O)OCO2 | 0.055 µg/mL (≈ 0.116 µM) | 0.043 µg/mL (≈ 0.0904 µM) | 0.023 µg/mL (≈ 0.0484 µM) | 0.28 µg/mL (≈ 0.589 µM) | 0.16 µg/mL (≈ 0.337 µM) | 0.088 µg/mL (≈ 0.185 µM) | 0.027 µg/mL (≈ 0.0568 µM) |
| O=C1N[C@@H]2C(=C[C@H](O)[C@@H](O)[C@H]2O)c2cc3c(c(O)c21)OCO3 [NARCICLASINE] | 0.0031 µg/mL (≈ 0.0101 µM) | 0.0032 µg/mL (≈ 0.0104 µM) | 0.0032 µg/mL (≈ 0.0104 µM) | 0.0084 µg/mL (≈ 0.0273 µM) | 0.0035 µg/mL (≈ 0.0114 µM) | 0.0032 µg/mL (≈ 0.0104 µM) | 0.0012 µg/mL (≈ 0.00391 µM) |
| O=C1N[C@H]2[C@H](O)[C@H](O)[C@@H](O)[C@H](O)[C@@H]2c2cc3c(c(O)c21)OCO3 [PANCRATISTATIN] | 0.014 µg/mL (≈ 0.043 µM) | 0.025 µg/mL (≈ 0.0769 µM) | 0.015 µg/mL (≈ 0.0461 µM) | 0.032 µg/mL (≈ 0.0984 µM) | 0.02 µg/mL (≈ 0.0615 µM) | 0.023 µg/mL (≈ 0.0707 µM) | 0.017 µg/mL (≈ 0.0523 µM) |

— ChEMBL document CHEMBL1142985, “Antineoplastic agents. 550. Synthesis of 10b(s)-epipancratistatin from (+)-narciclasine” (2007)
